Values after ≈ are worked out from the molar mass of the structure shown. Values joined by “and” are separate entries in the source; they are usually repeats but may differ in a detail not shown here. Equal entries are not always repeated. Where two headings read alike, the source gives them in different places.
What was measured:
[1] = tested on: C. albicans ATCC MYA-1003(R); test: MIC, broth dilution, strain G; type: cell-based, Candida albicans; details: for MIC: Candida albicans
Method in brief: (§1)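 Broth dilution MIC assay on the Candida panel: C. albicans strains A–G, C. glabrata (H), C. krusei (I) and C. parapsilosis (J). Test compounds were delivered in DMSO, with DMSO kept below 1% in the assay. The MIC is reported in µg/mL, with µM in parentheses. Reference antifungals (a polyene and four azoles) were run alongside.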

[2] = tested on: C. albicans ATCC MYA-1237(R); test: MIC, broth dilution, strain F; type: cell-based, Candida albicans; details: for MIC: Candida albicans
Method in brief: as §1

[3] = tested on: Candida albicans ATCC 10231; test: MIC, broth dilution, strain A; type: cell-based; details: for MIC: Candida albicans
Method in brief: as §1

[4] = tested on: C. albicans ATCC MYA-2310(S); test: MIC, broth dilution, strain E; type: cell-based, Candida albicans; details: for MIC: Candida albicans
Method in brief: as §1

[5] = tested on: Candida and Aspergillus strains; test: MIC against whole panel of fungal strains; type: cell-based; details: read-out: MIC values against the panel of fungal strains
Method in brief: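 Whole-cell broth dilution MIC across Candida strains A–J and three Aspergillus strains: A. flavus ATCC MYA-3631, A. nidulans ATCC 38163 and A. terreus ATCC MYA-3633. Aspergillus was tested as freshly harvested spores. DMSO was below 1% in the assay. Values are given in µg/mL (and µM), with a polyene and four azoles as reference agents.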

[6] = tested on: C. albicans ATCC 64124 (strain B); test: Time-kill assay; type: cell-based, Candida albicans; details: for time from which completely fungicidal: 2× MIC; for fungicidal concentration: time-kill curves
C. albicans ATCC 64124 = test: MIC, broth dilution, strain B; type: cell-based, Candida albicans; details: for MIC: Candida albicans
Method in brief: as §1

[7] = tested on: C. albicans ATCC 90819(R); test: MIC, broth dilution, strain D; type: cell-based, Candida albicans; details: for MIC: Candida albicans
Method in brief: as §1

[8] = tested on: Aspergillus terreus ATCC MYA-3633; test: MIC, broth dilution, strain M; type: cell-based; details: for MIC: Aspergillus terreus
[9] = tested on: C. albicans ATCC MYA-2876(S); test: MIC, broth dilution, strain C; type: cell-based, Candida albicans; details: for MIC: Candida albicans
Method in brief: as §1

[10] = tested on: Aspergillus strains (K–M); test: MIC against Aspergillus strains; type: cell-based; details: read-out: MIC values against Aspergillus strains
[11] = tested on: Aspergillus nidulans ATCC 38163; test: MIC, broth dilution, strain L; type: cell-based; details: for MIC: Aspergillus nidulans
[12] = tested on: murine red blood cells (mRBCs); details: data previously presented; cited from earlier work
[13] = tested on: C. albicans ATCC 10231 (strain A); test: ROS induction assay; type: cell-based, Candida albicans; details: 1× and 2× MIC, 1-h treatment; H2O2 1 mM
Method in brief: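 C. albicans ATCC 10231 cells were incubated 1 h at 37 °C with test compound at 1× or 2× MIC, with no drug (negative control), or with 1 mM H₂O₂ (positive control). DCFH-DA (40 µg/mL) was then added. ROS were detected and imaged by fluorescence microscopy.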

Candida krusei ATCC 6258 = test: MIC, broth dilution, strain I; type: cell-based; details: compounds 1–4n and AmB
Method in brief: as §1

[14] = tested on: Candida parapsilosis ATCC 22019; test: MIC, broth dilution, strain J; type: cell-based; details: compounds 1–4n and AmB
Method in brief: as §1

[15] = tested on: Aspergillus flavus ATCC MYA-3631; test: MIC, broth dilution, strain K; type: cell-based; details: for MIC: Aspergillus flavus
[16] = tested on: Candida glabrata ATCC 2001; test: MIC, broth dilution, strain H; type: cell-based; details: compounds 1–4n and AmB
Method in brief: as §1

Candida strains (A–J) = test: MIC against panel of Candida strains; type: cell-based
Method in brief: as §1

[17] = Mammalian cytotoxicity, resazurin assay, HEK293; type: cell-based; details: human, HEK293 cells
[18] = read-out: MIC (MIC-0) in µM (parentheses)
[19] = ATCC10231, read-out: MIC (MIC-0)
[20] = ATCC10231, read-out: MIC (MIC-0) in µM (parentheses)
[21] = 2× MIC (1 25, 2a 25, 3a 0.78, AmB 7.8 µg/mL)
[22] = ATCC64124, read-out: MIC (MIC-0)
[23] = ATCC64124, read-out: MIC (MIC-0) in µM (parentheses)
[24] = ATCC90819, read-out: MIC (MIC-0)
[25] = ATCC90819, read-out: MIC (MIC-0) in µM (parentheses)
[26] = read-out: MIC (MIC-2) in µM (parentheses)
[27] = ATCC38163, read-out: MIC (MIC-0)
[28] = ATCC38163, read-out: MIC (MIC-0) in µM (parentheses)
[29] = strain G, compounds 1–4n and AmB
[30] = strain F, compounds 1–4n and AmB
[31] = strain A, compounds 1–4n and AmB
[32] = strain E, compounds 1–4n and AmB
[33] = 1× MIC (1 12.5, 2a 12.5, 3a 0.39, AmB 3.9 µg/mL)
[34] = strain D, compounds 1–4n and AmB
[35] = strain C, compounds 1–4n and AmB

## C[C@@H]1[C@H](O)[C@@H](C)/C=C/C=C/C=C/C=C/C=C/C=C/C=C/[C@H](O[C@@H]2O[C@H](C)[C@@H](O)[C@H](N)[C@@H]2O)C[C@@H]2O[C@](O)(C[C@@H](O)C[C@@H](O)[C@H](O)CC[C@@H](O)C[C@@H](O)CC(=O)O[C@H]1C)C[C@H](O)[C@H]2C(=O)O [AmB, amphotericin B]
[1]; read-out: MIC (MIC-0)
  MIC: 3.9 µg/mL
[1]; [18]
  MIC: 4.22 µM
[2]; read-out: MIC (MIC-0)
  MIC: 3.9 µg/mL
[2]; [18]
  MIC: 4.22 µM
[3]; [19]
  MIC: 3.9 µg/mL
[3]; [20]
  MIC: 4.22 µM
[4]; read-out: MIC (MIC-0)
  MIC: 1.95 µg/mL
[4]; [18]
  MIC: 2.11 µM
[5]
  MIC: 0.98 to 15.6 µg/mL (≈ 1.06 to […] µM)
[6]
  time from which completely fungicidal: 6 h
[6]; [21]
  time-kill effect: completely fungicidal
C. albicans ATCC 64124; [22]
  MIC: 3.9 µg/mL
C. albicans ATCC 64124; [23]
  MIC: 4.22 µM
[7]; [24]
  MIC: 0.98 µg/mL
[7]; [25]
  MIC: 1.06 µM
[8]; read-out: MIC (MIC-0)
  MIC: 3.9 µg/mL
[8]; [18]
  MIC: 4.22 µM
[9]; read-out: MIC (MIC-0)
  MIC: 1.95 µg/mL
[9]; [18]
  MIC: 2.11 µM

## C[C@@H](c1ncncc1F)[C@](O)(Cn1cncn1)c1ccc(F)cc1F [VOR, voriconazole]
[1]; read-out: MIC (MIC-2)
  MIC: 7.8 µg/mL
[1]; [26]
  MIC: 22.3 µM
[2]; read-out: MIC (MIC-2)
  MIC: 0.975 µg/mL
[2]; [26]
  MIC: 2.79 µM
[3]; ATCC10231, read-out: MIC (MIC-2)
  MIC: 7.8 µg/mL
[3]; ATCC10231, read-out: MIC (MIC-2) in µM (parentheses)
  MIC: 22.3 µM
[4]; read-out: MIC (MIC-2)
  MIC: 1.95 µg/mL
[4]; [26]
  MIC: 5.58 µM
[10]
  MIC: 0.03 to 0.24 µg/mL (≈ 0.0859 to 0.687 µM)
[11]; [27]
  MIC: 0.03 µg/mL
[11]; [28]
  MIC: 0.09 µM
C. albicans ATCC 64124; ATCC64124, read-out: MIC (MIC-2)
  MIC: > 31.2 µg/mL
C. albicans ATCC 64124; ATCC64124, read-out: MIC (MIC-2) in µM (parentheses)
  MIC: > 89.3 µM
[7]; ATCC90819, read-out: MIC (MIC-2)
  MIC: 1.95 µg/mL
[7]; ATCC90819, read-out: MIC (MIC-2) in µM (parentheses)
  MIC: 5.58 µM
[8]; read-out: MIC (MIC-0)
  MIC: 0.12 µg/mL
[8]; [18]
  MIC: 0.34 µM
[9]; read-out: MIC (MIC-2)
  MIC: 0.975 µg/mL
[9]; [26]
  MIC: 2.79 µM

## ebsulfur [Compound 2a]
[12]
  concentration until which no significant hemolytic activity was shown: 15.6 µg/mL and 68.6 µM
[1]; [29]
  MIC (MIC-0): > 12.5 µg/mL
  MIC (MIC-0) in µM (parentheses): > 55.0 µM
[2]; [30]
  MIC (MIC-0): > 12.5 µg/mL
  MIC (MIC-0) in µM (parentheses): > 55.0 µM
[3]; [31]
  MIC (MIC-0): 12.5 µg/mL
  MIC (MIC-0) in µM (parentheses): 55.0 µM
[4]; [32]
  MIC (MIC-0): 6.25 µg/mL
  MIC (MIC-0) in µM (parentheses): 27.5 µM
[13]
  ROS induction (DCFH-DA fluorescence): highly fluorescent
[6]; [33]
  time-kill effect: fungistatic
[6]; [21]
  time-kill effect: fungicidal
[6]
  fungicidal concentration: 25 µg/mL and 110 µM
[11]; strain L, all compounds
  MIC (MIC-0): 6.25 µg/mL
  MIC (MIC-0) in µM (parentheses): 27.5 µM
C. albicans ATCC 64124; strain B, compounds 1–4n and AmB
  MIC (MIC-0) in µM (parentheses): > 55.0 µM
Candida krusei ATCC 6258
  MIC (MIC-0): 3.13 µg/mL
  MIC (MIC-0) in µM (parentheses): 13.8 µM
[14]
  MIC (MIC-0): 12.5 µg/mL
  MIC (MIC-0) in µM (parentheses): 55.0 µM
[15]; strain K, all compounds
  MIC (MIC-0): 6.25 µg/mL
  MIC (MIC-0) in µM (parentheses): 27.5 µM
[7]; [34]
  MIC (MIC-0): 3.13 µg/mL
  MIC (MIC-0) in µM (parentheses): 13.8 µM
[8]; strain M, all compounds
  MIC (MIC-0): 6.25 µg/mL
  MIC (MIC-0) in µM (parentheses): 27.5 µM
[9]; [35]
  MIC (MIC-0): 12.5 µg/mL
  MIC (MIC-0) in µM (parentheses): 55.0 µM
[16]
  MIC (MIC-0): 6.25 µg/mL
  MIC (MIC-0) in µM (parentheses): 27.5 µM
Candida strains (A–J); strains A, B, C, F, G and J (poorly active)
  MIC values against Candida strains: ≥ 12.5 µg/mL
Candida strains (A–J); strains D, E, H and I (active)
  MIC values against Candida strains: 1.56 to 6.25 µg/mL

## O=c1c2ccccc2[se]n1-c1ccccc1 [Compound 1, ebselen]
[12]
  concentration until which no significant hemolytic activity was shown: 15.6 µg/mL and 56.9 µM
[1]; read-out: MIC (MIC-0)
  MIC: 12.5 µg/mL
[1]; [18]
  MIC: 45.6 µM
[2]; read-out: MIC (MIC-0)
  MIC: > 12.5 µg/mL
[2]; [18]
  MIC: > 45.6 µM
[3]; [19]
  MIC: 12.5 µg/mL
[3]; [20]
  MIC: 45.6 µM
[4]; read-out: MIC (MIC-0)
  MIC: 3.13 µg/mL
[4]; [18]
  MIC: 11.4 µM
[13]
  ROS induction (DCFH-DA fluorescence): highly fluorescent
[6]; 1× MIC (12.5 µg/mL)
  time of complete fungal cell death: 6 h
[6]; [33]
  time-kill effect: fungicidal
[6]
  time from which completely fungicidal: 3 h
  fungicidal concentration: 12.5 µg/mL and 45.6 µM
[6]; [21]
  time-kill effect: completely fungicidal
[11]; [27]
  MIC: 1.56 µg/mL
[11]; [28]
  MIC: 5.69 µM
C. albicans ATCC 64124; [22]
  MIC: 12.5 µg/mL
C. albicans ATCC 64124; [23]
  MIC: 45.6 µM
[15]; read-out: MIC (MIC-0)
  MIC: 6.25 µg/mL
[15]; [18]
  MIC: 22.8 µM
[7]; [24]
  MIC: 1.56 µg/mL
[7]; [25]
  MIC: 5.69 µM
[8]; read-out: MIC (MIC-0)
  MIC: 1.56 µg/mL
[8]; [18]
  MIC: 5.69 µM
[17]
  IC50: > 10 µg/mL and > 36.5 µM
[9]; read-out: MIC (MIC-0)
  MIC: 12.5 µg/mL
[9]; [18]
  MIC: 45.6 µM
